Drawing on ChEMBL document CHEMBL3244192, “Antiallergic activity of tetracyclic derivatives of quinoline-2-carboxylic acids. 1” (1978), this text covers inhibition, minimal effective dose and ED50 for 36 molecules.

Calls of active or inactive are those of the source. The rule behind the calls is not given here.

The subject of test [1] is Rattus norvegicus. Kind of test: Antiallergic activity in egg albumin-sensitized Sprague-Dawley rat assessed as inhibition of passive cutaneous anaphylaxis at 25 to 50 mg/kg, po administered 15 mins prior to egg albumin and Evans blue dye challenge. It counts as functional, organism-based. The procedure, abridged:
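Rats were passively sensitized by intradermal mid-dorsal injection of antibody. The antibody came from rats sensitized to egg albumin with Bordetella pertussis adjuvant, and sensitivity developed over 24 h. Compound was given orally before iv egg albumin plus Evans blue. Blue weal size and intensity were compared with untreated rats to give percent inhibition.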

Test [2] relates to Rattus norvegicus. Kind of test: Antiallergic activity in egg albumin-sensitized Sprague-Dawley rat assessed as inhibition of passive cutaneous anaphylaxis compound administered ip 5 mins prior to egg albumin and Evans blue dye challenge. The class given is functional. As to conditions: for minimal effective dose: read-out: MED; for ED50: read-out: ID50 (the source's name). The procedure, abridged:
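Antibody from egg albumin/B. pertussis-sensitized rats was injected intradermally in the mid-dorsal region, then 24 h allowed. Drug was given ip, then iv egg albumin plus Evans blue. Weal size and intensity were scored against untreated controls. Initial doses were 50 or 25 mg/kg, then 10, 5, 2.5 and 1.25 mg/kg, with n = 6 per group. MED was the lowest significant ip dose (p ≤ 0.05, Student's t). ID50 was reported with 95% confidence limits.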

For test [3], the system named is Rattus norvegicus. Kind of test: Antiallergic activity in egg albumin-sensitized Sprague-Dawley rat assessed as inhibition of passive cutaneous anaphylaxis compound administered prior to egg albumin and Evans blue dye challenge. As to conditions: read-out: MED.

Turning to `CC(=O)c1ccc2[nH]c(C(=O)O)cc(=O)c2c1`, the inhibition result in test [1] was “inactive”. In addition, the minimal effective dose in test [2] amounted to 25 mg/kg.

In the case of `COC(=O)c1cc(=O)c2cccc(S(=O)(=O)c3ccccc3)c2[nH]1`, the inhibition entry in test [1] is “inactive”.

For the molecule `Cc1ccc(C(=O)c2cccc3c(=O)cc(C(=O)O)[nH]c23)cc1`, the inhibition entry in test [1] is “inactive”. The minimal effective dose in test [2] worked out at 25 mg/kg.

As to `COC(=O)c1cc(=O)c2cccc(C(=O)c3ccc(C)cc3)c2[nH]1`, the inhibition entry in test [1] is “inactive”.

Consider `COC(=O)c1cc(=O)c2cc([S+]([O-])c3ccccc3)ccc2[nH]1` (stereo not given), for which, in test [1], the inhibition result was “inactive”.

With `O=C(O)c1cc(=O)c2cccc(C(=O)c3ccccc3)c2[nH]1`, the inhibition entry in test [1] was “inactive”. Also, the minimal effective dose in test [2] was 25 mg/kg.

For `CC(=O)c1ccc2c(O)cc(C(=O)O)nc2c1`, in test [1], the inhibition result is “inactive”. Besides, the minimal effective dose in test [2] worked out at 10 mg/kg.

For the molecule `O=C(c1ccccc1)c1ccc2[nH]c(C(=O)[O-])cc(=O)c2c1.[Na+]`, the inhibition entry in test [1] was “inactive”. Moreover, the minimal effective dose in test [2] was 10 mg/kg.

On to `COC(=O)c1cc(=O)c2cc(S(=O)(=O)c3ccccc3)ccc2[nH]1`, for which the inhibition result in test [1] is “inactive”.

As to `O=C(O)c1cc(=O)c2ccc(S(=O)(=O)c3ccccc3)cc2[nH]1`, the inhibition result in test [1] is “inactive”. In addition, the minimal effective dose in test [2] is more than 25 mg/kg.

On to `O=C(O)c1cc(=O)c2cc([S+]([O-])c3ccccc3)ccc2[nH]1` (stereo not given), for which, in test [1], the inhibition entry was “inactive”. For the same molecule, in test [2], the minimal effective dose amounted to 25 mg/kg.

Turning to `COC(=O)c1cc(=O)c2cc(Sc3ccccc3)ccc2[nH]1`, the inhibition result in test [1] is “inactive”.

Turning to `COC(=O)c1cc(=O)c2cccc(Sc3ccccc3)c2[nH]1`, the inhibition entry in test [1] is “inactive”.

As to `O=C(O)c1cc(=O)c2cc(S(=O)(=O)c3ccccc3)ccc2[nH]1`, in test [1], the inhibition entry is “inactive”. Also, the minimal effective dose in test [2] was more than 25 mg/kg.

Take `O=C(O)c1cc(=O)c2ccc3c(c2[nH]1)-c1ccccc1C3=O`: in test [1], the inhibition result is “inactive”. For the same molecule, the minimal effective dose in test [2] was more than 25 mg/kg.

Take `COC(=O)c1cc(=O)c2ccc3c(c2[nH]1)C(=O)c1ccccc1-3`: the inhibition result in test [1] was “inactive”.

For `COC(=O)c1cc(=O)c2cc(Cl)cc(C(=O)c3ccccc3)c2[nH]1`, in test [1], the inhibition result was “inactive”.

Regarding `O=C(O)c1cc(=O)c2ccc3c(c2[nH]1)C(=O)c1ccccc1-3`, the inhibition result in test [1] is “inactive”. Besides, the ED50 in test [2] was determined as 2.8 mg/kg.

For the molecule `COC(=O)c1cc(=O)c2ccc(Sc3ccccc3)cc2[nH]1`, in test [1], the inhibition entry was “inactive”.

Take `O=C(O)c1cc(=O)c2ccccc2[nH]1` [TRANSTORINE]: the inhibition result in test [1] is “inactive”. In addition, the minimal effective dose in test [2] turned out to be 50 mg/kg.

On to `O=C(O)c1cc(=O)c2cccc(S(=O)(=O)c3ccccc3)c2[nH]1`, for which the inhibition result in test [1] is “inactive”. Besides, the minimal effective dose in test [2] was found to be 10 mg/kg.

`O=C([O-])c1cc(=O)c2c(OCC(O)COc3cccc4oc(C(=O)[O-])cc(=O)c34)cccc2o1.[Na+].[Na+]` [CROMOLYN SODIUM]: the inhibition entry in test [1] was “inactive”. Also, in test [2], the ED50 amounted to 2.6 mg/kg.

In the case of `O=C(O)c1cc(=O)c2cccc(Sc3ccccc3)c2[nH]1`, the inhibition entry in test [1] is “inactive”. In test [2], the minimal effective dose was found to be 25 mg/kg.

Take `O=C(O)c1cc(=O)c2cc(Sc3ccccc3)ccc2[nH]1`: the inhibition result in test [1] was “inactive”. Further, the minimal effective dose in test [2] was more than 50 mg/kg.

In the case of `COC(=O)c1cc(=O)c2cccc(C(=O)c3ccccc3)c2[nH]1`, the inhibition entry in test [1] is “inactive”.

As for `CC(=O)c1cccc2c(=O)cc(C(=O)O)[nH]c12`, the inhibition result in test [1] was “inactive”. Moreover, the minimal effective dose in test [2] stood at 25 mg/kg.

`O=C(O)c1cc(=O)c2cc(Cl)cc(C(=O)c3ccccc3)c2[nH]1`: in test [1], the inhibition result is “inactive”. For the same molecule, in test [2], the minimal effective dose amounted to 50 mg/kg.

Take `O=C(c1ccccc1)c1ccc2c(=O)cc(C(=O)O)[nH]c2c1`: the inhibition entry in test [1] was “inactive”. In addition, the minimal effective dose in test [2] came to 25 mg/kg.

On to `COC(=O)c1cc(=O)c2ccc(C(=O)c3ccccc3)cc2[nH]1`, for which the inhibition result in test [1] was “inactive”.

Regarding `COC(=O)c1cc(=O)c2cc(C(=O)c3ccccc3)ccc2[nH]1`, the inhibition entry in test [1] was “inactive”.

Regarding `COC(=O)c1cc(=O)c2ccc(C(C)=O)cc2[nH]1`, the inhibition entry in test [1] is “inactive”.

With `COC(=O)c1cc(=O)c2ccc3c(c2[nH]1)-c1ccccc1C3=O`, in test [1], the inhibition entry was “inactive”.

Regarding `O=C(O)c1cc(=O)c2ccc(Sc3ccccc3)cc2[nH]1`, the inhibition result in test [1] was “inactive”. For the same molecule, in test [2], the minimal effective dose is more than 25 mg/kg.

As to `COC(=O)c1cc(=O)c2ccc(S(=O)(=O)c3ccccc3)cc2[nH]1`, in test [1], the inhibition result was “inactive”.

Regarding `COC(=O)c1cc(=O)c2cccc(C(C)=O)c2[nH]1`, in test [3], the minimal effective dose was found to be 25 mg/kg.

For `COC(=O)c1cc(=O)c2cc(C(C)=O)ccc2[nH]1`, the inhibition entry in test [1] was “inactive”.
